Experimental data reported in ChEMBL document CHEMBL1152684 (Bioorg Med Chem, 2009).
Calls of active or inactive are those of the source. No cut-off for these calls is given here.

How the values were obtained:
Homo sapiens = organism: Homo sapiens; test: Binding affinity to cysteine-269 residue of human protein phosphatase 2A catalytic subunit at 0.6 uM after 2 hrs by MALDI-TOF MS analysis
Procedure, shortened: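 Purified PP2A (0.5 unit) incubated with or without ligand at 0.6 in 25 mM Tris-HCl, 137 mM NaCl, pH 7.5, 30 °C, 2 h. Samples boiled in SDS loading buffer with DTT and run on 10% gel. PP2Ac band reduced with DTT, alkylated with acrylamide and trypsin-digested. Peptide masses (MALDI-TOF MS) compared with native PP2Ac to find the adduct-bearing fragment.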

[1] = Inhibition of protein phosphatase 2A
[2] = Inhibition of protein phosphatase 1

Activity (Homo sapiens): Active | IC50 [1]: 0.0015 µM | IC50 [2]: 45 µM
Structure (SMILES): C[C@@](O)(/C=C/[C@H]1CC=CC(=O)O1)[C@@H](C[C@@H](O)\C=C/C=C\C=C\CO)OP(=O)(O)O [FOSTRIECIN]
